Experimental data taken from ChEMBL document CHEMBL4257555, “Small molecule cores demonstrate non-competitive inhibition of lactate dehydrogenase” (Medchemcomm, 2018).

Experiments:
[1] = target: T1, L-lactate dehydrogenase B chain (Sus scrofa, UniProt P00336); assay: Non-competitive inhibition of porcine heart LDH using varying levels of pyruvate as substrate and NADH as cofactor measured after 2 hrs by double reciprocal lineweaver-burk plot analysis
[2] = target: T1, L-lactate dehydrogenase B chain; assay: Inhibition of porcine heart LDH using pyruvate as substrate and NADH as cofactor measured after 2 hrs by stopped-flow spectrometric method
Method in brief: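 Stopped-flow assay of pig heart LDH (5 nN) with 100 μM NADH and 300 μM pyruvate in 100 mM sodium phosphate pH 7.2 at 37 °C, after 2 h inhibitor preincubation at 4 °C. A340 initial rates averaged over five shots and normalised to uninhibited activity. EC50 from a four-parameter fit with min, max, EC50 and Hill coefficient refined.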

T1 sequence (P00336 whole entry): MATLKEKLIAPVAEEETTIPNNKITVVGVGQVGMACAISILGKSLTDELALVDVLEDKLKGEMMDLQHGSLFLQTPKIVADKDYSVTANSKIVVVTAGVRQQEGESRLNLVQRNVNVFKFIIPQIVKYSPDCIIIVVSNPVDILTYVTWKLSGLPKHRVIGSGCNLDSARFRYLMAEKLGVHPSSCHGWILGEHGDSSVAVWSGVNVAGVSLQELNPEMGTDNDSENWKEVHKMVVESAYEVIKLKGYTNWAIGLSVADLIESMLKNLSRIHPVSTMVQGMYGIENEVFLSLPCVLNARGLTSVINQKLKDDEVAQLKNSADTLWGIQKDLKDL

Row | SMILES | Ki [1] [µM] | EC50 [2] [µM]
1 | NC(=O)c1cc(O)cc(O)c1 | 355 | 712
2 | CC(=O)Nc1cccc(O)c1 [METACETAMOL] | 498 | 78
